Results on 6 compounds are retold here after ChEMBL document CHEMBL5104228, “Mechanistic insight into the repair of C8-linked pyrrolobenzodiazepine monomer-mediated DNA damage” (2022).

The term ΔTm denotes the change in melting temperature against a reference sample.

The test system of assay [1] is Caulobacter vibrioides. Put plainly: Effect on DNA damage repair in Caulobacter vibrioides lacking uvrA expression assessed as decrease in cell survival rate upto 1 ug/ml and measured after 2 days by agar dilution method. The assay is classed as functional, organism-based. As to conditions: dose <= 1.0 µg/ml, time 2.0 day.
The test system of assay [2] is Caulobacter vibrioides. Put plainly: Effect on DNA damage repair in Caulobacter vibrioides lacking recA, lexA and sidA expression assessed as decrease in cell survival rate upto 1 ug/ml and measured after 2 days by agar dilution method. In kind it is functional, organism-based. The conditions noted are these: dose <= 1.0 µg/ml, time 2.0 day.
For assay [3], the system named is Caulobacter vibrioides. The experiment in a line: Effect on DNA damage repair in Caulobacter vibrioides lacking recF expression assessed as decrease in cell survival rate upto 1 ug/ml and measured after 2 days by agar dilution method. The assay is classed as functional, organism-based. As to conditions: dose <= 1.0 µg/ml, time 2.0 day. For orientation: In agar dilution the substance is mixed into plates at graded concentrations.

For assay [4], the system named is Caulobacter vibrioides. The experiment in a line: Effect on DNA damage repair in Caulobacter vibrioides expressing Gam-GFP reporter system assessed as increase in double stranded break by measuring Gam localization in cells at 2 ug/ml and measured after 2 hrs by fluorescence analysis. In kind it is functional. The conditions noted are these: dose 2 µg/ml. Put shortly:
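Wild-type Caulobacter carrying a Gam-GFP reporter was drug-treated and imaged by fluorescence microscopy. The readout was the percentage of cells with Gam-GFP foci, counting […] cells. Mean and SD are from three independent experiments.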

Assay [5] concerns Caulobacter vibrioides. The experiment in a line: Effect on DNA damage repair in Caulobacter vibrioides lacking recO expression assessed as decrease in cell survival rate upto 1 ug/ml and measured after 2 days by agar dilution method. In kind it is functional, organism-based. As to conditions: dose <= 1.0 µg/ml, time 2.0 day.
For assay [6], the system named is Caulobacter vibrioides. The experiment in a line: Induction of DNA damage in Caulobacter vibrioides assessed as accumulation of SOS-induced YFP at 1 ug/ml incubated upto 2 hrs by fluorescence microscopy. The assay is classed as functional, organism-based. As to conditions: dose 1.0 µg/ml.
The subject of assay [7] is Caulobacter vibrioides. The experiment in a line: Effect on DNA damage repair in Caulobacter vibrioides lacking mutL expression assessed as decrease in cell survival rate upto 1 ug/ml and measured after 2 days by agar dilution method. In kind it is functional, organism-based. The conditions noted are these: dose <= 1.0 µg/ml, time 2.0 day. Put shortly:
(§1)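 Survival of Caulobacter wild type, ΔmutL and ΔalkB strains was tested across increasing drug doses. Cultures were serially diluted and spotted, and growth was scored along the dilution series. At least three independent experiments were run per strain, with mean and SEM of all repeats plotted.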

In assay [8] the test system is Caulobacter vibrioides. The experiment in a line: Effect on DNA damage repair in Caulobacter vibrioides lacking recN expression assessed as decrease in cell survival rate upto 1 ug/ml and measured after 2 days by agar dilution method. The assay is classed as functional, organism-based. The conditions noted are these: dose <= 1.0 µg/ml, time 2.0 day.
Assay [9] concerns Caulobacter vibrioides. The experiment in a line: Effect on DNA damage repair in Caulobacter vibrioides lacking recA expression assessed as decrease in cell survival rate upto 1 ug/ml and measured after 2 days by agar dilution method. The assay is classed as functional, organism-based. As to conditions: dose <= 1.0 µg/ml, time 2.0 day.
Assay [10] relates to Caulobacter vibrioides. Put plainly: Effect on DNA damage repair in Caulobacter vibrioides lacking DnaE2 expression assessed as decrease in cell survival rate upto 1 ug/ml and measured after 2 days by agar dilution method. As to conditions: dose <= 1.0 µg/ml, time 2.0 day. In kind it is functional, organism-based.
In assay [11] the test system is Caulobacter vibrioides. The experiment in a line: Effect on DNA damage repair in Caulobacter vibrioides lacking recR expression assessed as decrease in cell survival rate upto 1 ug/ml and measured after 2 days by agar dilution method. The assay is classed as functional, organism-based. As to conditions: dose <= 1.0 µg/ml, time 2.0 day.
Assay [12] deals with Caulobacter vibrioides. Put plainly: Effect on DNA damage repair in Caulobacter vibrioides lacking uvrA expression and expressing Gam-GFP reporter system assessed as fold increase in double stranded break by measuring Gam localization in cells at 1 ug/ml and measured after 2 hrs by fluorescence analysis. The conditions noted are these: dose 1 µg/ml. The assay is classed as functional.

The nature of assay [13]: Binding affinity to AT-rich 5'-fluoro and 3'-TAMRA tagged 5'-TAT-ATA-TAG-ATA-TTT-TTT-TAT-CTA-TAT-ATA-3' hairpin DNA (unknown origin) assessed as thermal stabilization by measuring change in melting temperature at 1 uM incubated for 3 hrs by FRET analysis. Put shortly:
(§2)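 Fluorophore/quencher-tagged hairpin DNA, AT-rich (Sequence 1) or GC-rich (Sequence 2), incubated with compound for 3 h or 24 h, then thermally melted. Melt curves were compared against a DNA-only control for the same sequence. Each reaction was run in triplicate.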

Assay [14] deals with Caulobacter vibrioides. The experiment in a line: Effect on DNA damage repair in Caulobacter vibrioides lacking recN expression and expressing Gam-GFP reporter system assessed as fold increase in double stranded break by measuring Gam localization in cells at 2 ug/ml and measured after 2 hrs by fluorescence analysis. As to conditions: dose 2 µg/ml.
The subject of assay [15] is Caulobacter vibrioides. Put plainly: Induction of DNA damage in Caulobacter vibrioides assessed as increase in cell death upto 1 ug/ml and measured after 2 days by agar dilution method. The assay is classed as functional, organism-based. The conditions noted are these: dose <= 1.0 µg/ml, time 2.0 day, DDE = dose-dependent effect.
A short description of assay [16]: Binding affinity to AT-rich 5'-fluoro and 3'-TAMRA tagged 5'-TAT-ATA-TAG-ATA-TTT-TTT-TAT-CTA-TAT-ATA-3' hairpin DNA(unknown origin) assessed as thermal stabilization by measuring change in melting temperature at 1 uM incubated for 24 hrs by FRET analysis. Put shortly:
as §2

Assay [17] is described as follows: Binding affinity to GC-rich 5'-fluoro and 3'-TAMRA tagged 5'-TAT-AGG-GAC-AGC-CCT-ATA-3' hairpin DNA (unknown origin) assessed as thermal stabilization by measuring change in melting temperature at 1 uM incubated for 24 hrs by FRET analysis. Put shortly: as §2
Assay [18] deals with Caulobacter vibrioides. Put plainly: Effect on DNA damage repair in Caulobacter vibrioides lacking alkB expression assessed as decrease in cell survival rate upto 1 ug/ml and measured after 2 days by agar dilution method. The assay is classed as functional, organism-based. The conditions noted are these: dose <= 1.0 µg/ml, time 2.0 day. Put shortly: as §1
Assay [19] in a line: Binding affinity to GC-rich 5'-fluoro and 3'-TAMRA tagged 5'-TAT-AGG-GAC-AGC-CCT-ATA-3' hairpin DNA (unknown origin) assessed as thermal stabilization by measuring change in melting temperature at 1 uM incubated for 3 hrs by FRET analysis. Put shortly: as §2
Assay [20] relates to Caulobacter vibrioides. Put plainly: Effect on DNA damage repair in Caulobacter vibrioides lacking addAB expression assessed as decrease in cell survival rate upto 1 ug/ml and measured after 2 days by agar dilution method. In kind it is functional, organism-based. As to conditions: dose <= 1.0 µg/ml, time 2.0 day.
For assay [21], the system named is Caulobacter vibrioides. The experiment in a line: Effect on DNA damage repair in Caulobacter vibrioides assessed as fold change as increase in rifampicin resistance colonies at 2 ug/ml incubated for 0.5 hrs followed by culture in new media and treated with rifampicin and measured after 48 hrs by colony formation assay. In kind it is functional. As to conditions: dose 2 µg/ml. Put shortly: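 Caulobacter cells exposed to drug; rifampicin-resistant colony counts expressed as fold change relative to untreated control (no DNA damage). Three independent experiments; mean and SD reported.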

For assay [22], the system named is Caulobacter vibrioides. Put plainly: Effect on DNA damage repair in Caulobacter vibrioides expressing Gam-GFP reporter system assessed as increase in double stranded break by measuring Gam localization in cells at 0.5 ug/ml and measured after 2 hrs by fluorescence analysis. In kind it is functional. As to conditions: dose 0.5 µg/ml. Put shortly:
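Wild-type Caulobacter carrying a Gam-GFP reporter; after drug treatment, cells imaged by fluorescence microscopy and percentage of cells with Gam-GFP foci scored ([…] cells). Three independent experiments; mean and SD reported.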

Assay [23] has as its system Caulobacter vibrioides. The experiment in a line: Induction of DNA damage in Caulobacter vibrioides assessed as accumulation of SOS-induced YFP at 0.5 ug/ml incubated upto 2 hrs by fluorescence microscopy. The assay is classed as functional, organism-based. As to conditions: dose 0.5 µg/ml.
Assay [24] deals with Caulobacter vibrioides. Put plainly: Effect on DNA damage repair in Caulobacter vibrioides lacking recN expression and expressing Gam-GFP reporter system assessed as fold increase in double stranded break by measuring Gam localization in cells at 0.5 ug/ml and measured after 2 hrs by fluorescence analysis. As to conditions: dose 0.5 µg/ml.
The subject of assay [25] is Caulobacter vibrioides. The experiment in a line: Effect on DNA damage repair in Caulobacter vibrioides lacking uvrA expression and expressing Gam-GFP reporter system assessed as fold increase in double stranded break by measuring Gam localization in cells at 0.5 ug/ml and measured after 2 hrs by fluorescence analysis. The assay is classed as functional. The conditions noted are these: dose 0.5 µg/ml.

Assay [26] has as its system Caulobacter vibrioides. The experiment in a line: Effect on DNA damage repair in Caulobacter vibrioides expressing Gam-GFP reporter system assessed as increase in double stranded break by measuring Gam localization in cells at 25 to 50 ug/ml and measured after 2 hrs by fluorescence analysis. The assay is classed as functional, organism-based. The conditions noted are these: dose 25-50 µg/ml.

Calls of active or inactive are those of the source. The calls are words filed in the database; no cut-off is given here.

As for `COS(C)(=O)=O`, the outcome with Caulobacter vibrioides [1] was Active.
In the case of `COC(=O)c1cc(-c2ccc(NC(=O)c3cc(NC(=O)CCCOc4cc5c(cc4OC)C(=O)N4CCC[C@H]4C=N5)cn3C)cc2)cn1C`, the outcome in the assay on Caulobacter vibrioides [2], in the assay on Caulobacter vibrioides [3], in the assay with Caulobacter vibrioides [1], with Caulobacter vibrioides [5], with Caulobacter vibrioides [6] and in the assay with Caulobacter vibrioides [7] was Active. Also, the result in the assay on Caulobacter vibrioides [8], in the assay on Caulobacter vibrioides [9], with Caulobacter vibrioides [10], in the assay with Caulobacter vibrioides [11], in the assay on Caulobacter vibrioides [18] and with Caulobacter vibrioides [20] was Active. Also, the Activity with Caulobacter vibrioides [4] is 5%; in the assay with Caulobacter vibrioides [12], 40%; in the assay on Caulobacter vibrioides [15] it was “Dde”. Also, the ΔTm turned out to be 15.7 °C in assay [13], 18.5 °C in assay [16], 17.4 °C in [17] and 16.3 °C in assay [19]. Also, the “fold change (FC)” value in the assay with Caulobacter vibrioides [14] stood at 2.
In the case of `CO[C@@]12[C@H](COC(N)=O)C3=C(C(=O)C(C)=C(N)C3=O)N1C[C@@H]1N[C@@H]12` [MITOMYCIN], the “fold change (FC)” value in the assay with Caulobacter vibrioides [21] was 2.5; in the assay with Caulobacter vibrioides [24], 2. Besides, the Activity was 5% in the assay on Caulobacter vibrioides [22], “Dde” in the assay on Caulobacter vibrioides [15] and 10% with Caulobacter vibrioides [25]. In addition, the outcome in the assay with Caulobacter vibrioides [7], in the assay on Caulobacter vibrioides [9], in the assay with Caulobacter vibrioides [23] and in the assay with Caulobacter vibrioides [18] was Active. Further, the ΔTm stood at 12.6 °C in [13], 12.8 °C in assay [16], 11.8 °C in [17] and 11.5 °C in assay [19].
On to `CCn1cc(C(=O)O)c(=O)c2cc(F)c(N3CCNCC3)cc21`, for which the result with Caulobacter vibrioides [1] and in the assay with Caulobacter vibrioides [26] was Active.
Regarding `COC(=O)c1cc(NC(=O)c2cc(NC(=O)CCCOc3cc4c(cc3OC)C(=O)N3CCC[C@H]3C=N4)cn2C)cn1C`, the ΔTm in [13] came to 18.9 °C; in [16], 21.1 °C; in assay [17] it was 19.2 °C; in [19], 18.6 °C.
With `COC(=O)c1cc2cc(NC(=O)c3cc(NC(=O)CCCOc4cc5c(cc4OC)C(=O)N4CCC[C@H]4C=N5)cn3C)ccc2s1`, the outcome with Caulobacter vibrioides [2], in the assay on Caulobacter vibrioides [3], in the assay on Caulobacter vibrioides [1], in the assay on Caulobacter vibrioides [5], in the assay with Caulobacter vibrioides [7] and in the assay on Caulobacter vibrioides [8] was Active. The result in the assay with Caulobacter vibrioides [9], in the assay on Caulobacter vibrioides [10], in the assay with Caulobacter vibrioides [11], in the assay with Caulobacter vibrioides [23], in the assay on Caulobacter vibrioides [18] and in the assay on Caulobacter vibrioides [20] was Active. Further, the results for the Activity with Caulobacter vibrioides [22], with Caulobacter vibrioides [15] and in the assay with Caulobacter vibrioides [25] were 5%, “Dde” and 56%, respectively. Further, the “fold change (FC)” value with Caulobacter vibrioides [24] was 2. Besides, the ΔTm amounted to 14 °C in [13], 15.6 °C in assay [16], 15.9 °C in assay [17] and 15.6 °C in [19].
